Key:
[1] = test system: KM12; test: Growth inhibition of human KM12 cells after 48 hrs by SRB assay; type: functional
[2] = test system: HOP-92; test: Growth inhibition of human HOP92 cells after 48 hrs by SRB assay; type: functional
[3] = test system: SK-BR-3; test: Cell cycle arrest in human SK-BR-3 cells assessed as accumulation at G2/M phase at 0.50 uM after 24 hrs using propidium iodide staining by FACS analysis; type: functional
Procedure, shortened: (§1)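 SKBR-3 cells in RPMI1640 with 10% heat-inactivated FBS at 37 °C and 5% CO₂ were treated for the stated times. Cells were fixed overnight in 70% EtOH at −20 °C, then stained with propidium iodide buffer (38 mM sodium citrate pH 7.5, 69 µM PI, 120 µg/mL RNase A) for 15 min at room temperature in the dark. Up to 1×10⁴ gated cells were analyzed by flow cytometry, giving percent distribution per phase.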

[4] = test system: SK-BR-3; test: Cell cycle arrest in human SK-BR-3 cells assessed as accumulation at S phase at 0.50 uM after 3 hrs using propidium iodide staining by FACS analysis; type: functional
[5] = test system: SK-BR-3; test: Cell cycle arrest in human SK-BR-3 cells assessed as accumulation at Sub-G1 phase at 0.50 uM after 12 hrs using propidium iodide staining by FACS analysis; type: functional
[6] = test system: A549; test: Growth inhibition of human A549 cells after 48 hrs by SRB assay; type: functional
[7] = test system: SK-BR-3; test: Cell cycle arrest in human SK-BR-3 cells assessed as accumulation at G1 phase at 0.50 uM after 18 hrs using propidium iodide staining by FACS analysis; type: functional; procedure, shortened: as §1
[8] = test system: SK-BR-3; test: Cell cycle arrest in human SK-BR-3 cells assessed as accumulation at G1 phase at 0.50 uM after 24 hrs using propidium iodide staining by FACS analysis; type: functional; procedure, shortened: as §1
[9] = test system: SK-BR-3; test: Cell cycle arrest in human SK-BR-3 cells assessed as accumulation at G2/M phase at 0.50 uM after 3 hrs using propidium iodide staining by FACS analysis; type: functional; procedure, shortened: as §1
[10] = test system: MDA-MB-231; test: Growth inhibition of human MDA-MB-231 cells after 48 hrs by SRB assay; type: functional
[11] = test system: SK-BR-3; test: Cell cycle arrest in human SK-BR-3 cells assessed as accumulation at S phase at 5 uM after 3 hrs using propidium iodide staining by FACS analysis; type: functional
[12] = test system: SK-BR-3; test: Cell cycle arrest in human SK-BR-3 cells assessed as accumulation at G2/M phase at 0.10 uM after 12 hrs using propidium iodide staining by FACS analysis; type: functional; procedure, shortened: as §1
[13] = test system: SK-MEL-5; test: Growth inhibition of human SK-MEL-5 cells after 48 hrs by SRB assay; type: functional
[14] = test system: SK-BR-3; test: Cell cycle arrest in human SK-BR-3 cells assessed as accumulation at G2/M phase at 0.25 uM after 6 hrs using propidium iodide staining by FACS analysis; type: functional; procedure, shortened: as §1
[15] = test system: PC-3; test: Growth inhibition of human PC3 cells after 48 hrs by SRB assay; type: functional
[16] = test system: SK-BR-3; test: Cell cycle arrest in human SK-BR-3 cells assessed as accumulation at G1 phase at 5 uM after 12 hrs using propidium iodide staining by FACS analysis; type: functional; procedure, shortened: as §1
[17] = test system: SNB-75; test: Growth inhibition of human SNB75 cells after 48 hrs by SRB assay; type: functional
[18] = test system: UACC-257; test: Growth inhibition of human UACC257 cells after 48 hrs by SRB assay; type: functional
[19] = test system: SK-BR-3; test: Cell cycle arrest in human SK-BR-3 cells assessed as accumulation at G1 phase at 5 uM after 18 hrs using propidium iodide staining by FACS analysis; type: functional; procedure, shortened: as §1
[20] = test system: SK-BR-3; test: Cell cycle arrest in human SK-BR-3 cells assessed as accumulation at Sub-G1 phase at 0.10 uM after 12 hrs using propidium iodide staining by FACS analysis; type: functional
[21] = test system: UO-31; test: Growth inhibition of human UO31 cells after 48 hrs by SRB assay; type: functional
[22] = test system: HCT-15; test: Growth inhibition of human HCT15 cells after 48 hrs by SRB assay; type: functional
[23] = test system: SK-BR-3; test: Cell cycle arrest in human SK-BR-3 cells assessed as accumulation at G1 phase at 0.10 uM after 6 hrs using propidium iodide staining by FACS analysis; type: functional; procedure, shortened: as §1
[24] = test system: SK-BR-3; test: Cell cycle arrest in human SK-BR-3 cells assessed as accumulation at Sub-G1 phase at 0.50 uM after 18 hrs using propidium iodide staining by FACS analysis; type: functional
[25] = test system: SK-BR-3; test: Cell cycle arrest in human SK-BR-3 cells assessed as accumulation at G2/M phase at 5 uM after 12 hrs using propidium iodide staining by FACS analysis; type: functional; procedure, shortened: as §1
[26] = test system: SK-BR-3; test: Cell cycle arrest in human SK-BR-3 cells assessed as accumulation at S phase at 0.10 uM after 6 hrs using propidium iodide staining by FACS analysis; type: functional; procedure, shortened: as §1
[27] = Terminal half life in Sprague-Dawley rat at 20 mg/kg, ip; type: ADME, organism-based; design: dose 20 mg/kg, route intraperitoneal; settings: in vivo, read-out: beta t1/2 (converted)
Procedure, shortened: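 Male Sprague–Dawley rats (300–350 g, n=3), fasted overnight with water allowed. Single 20 mg/kg i.p. dose in PBS with 0.1% Tween80 and 20% DMSO. Blood taken from saphenous and femoral veins into heparinized tubes at 0, 0.25, 0.5, 1, 2, 4, 8 and 24 h. Plasma quantified by LC-MS/MS (MRM, 483.3→404.3) after tert-butyl methyl ether/hexane extraction. Parameters derived non-compartmentally.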

[28] = test system: OVCAR-5; test: Growth inhibition of human OVCAR5 cells after 48 hrs by SRB assay; type: functional
[29] = test system: LOX IMVI; test: Growth inhibition of human LOXIMVI cells after 48 hrs by SRB assay; type: functional
[30] = test system: SK-BR-3; test: Cell cycle arrest in human SK-BR-3 cells assessed as accumulation at S phase at 5 uM after 18 hrs using propidium iodide staining by FACS analysis; type: functional
[31] = test system: TK-10; test: Growth inhibition of human TK10 cells after 48 hrs by SRB assay; type: functional
[32] = test system: SF-268; test: Growth inhibition of human SF268 cells after 48 hrs by SRB assay; type: functional

With `Cc1ccc(C)c(COc2cc(NC(=O)c3ccc4c(c3)OCO4)ccc2N(C)S(C)(=O)=O)c1` the “growth inhibition (GI)” value [1] was “Dose-dependent effect”, the GI50 ([1]; KM12, 48 h) was 85.5 nM and the TGI ([1]; KM12, 48 h) was 1130 nM. For the same compound, the CC50 ([1]; KM12, 48 h, read-out: LC50 (the source's name)) was over 100000 nM, the “growth inhibition (GI)” value [2] was “Dose-dependent effect” and the GI50 ([2]; HOP-92, 48 h) was 3220 nM. The TGI ([2]; HOP-92, 48 h) was over 100000 nM, the CC50 ([2]; HOP-92, 48 h, read-out: LC50 (the source's name)) was over 100000 nM and the Activity [3] was 28.14%. The Activity [4] was 17.76%, the Activity [5] was 6.36% and the “growth inhibition (GI)” value [6] was “Dose-dependent effect”. It also gave a GI50 ([6]; A549, 48 h) of 278 nM, a TGI ([6]; A549, 48 h) of 13600 nM and a CC50 ([6]; A549, 48 h, read-out: LC50 (the source's name)) of over 100000 nM. For the same compound, the Activity [7] was 61.19%, the Activity [8] was 31.77% and the Activity [9] was 11.54%. The “growth inhibition (GI)” value [10] was “Dose-dependent effect”, the GI50 ([10]; MDA-MB-231, 48 h) was 256 nM and the TGI ([10]; MDA-MB-231, 48 h) was 926 nM. It also gave a CC50 ([10]; MDA-MB-231, 48 h, read-out: LC50 (the source's name)) of over 100000 nM, an Activity [11] of 16.49% and an Activity [12] of 12.05%. For the same compound, the “growth inhibition (GI)” value [13] was “Dose-dependent effect”, the GI50 ([13]; SK-MEL-5, 48 h) was 253 nM and the TGI ([13]; SK-MEL-5, 48 h) was 1650 nM. The CC50 ([13]; SK-MEL-5, 48 h, read-out: LC50 (the source's name)) was 34100 nM, the Activity [14] was 9.32% and the “growth inhibition (GI)” value [15] was “Dose-dependent effect”. For the same compound, the GI50 ([15]; PC-3, 48 h) was 67.7 nM, the TGI ([15]; PC-3, 48 h) was over 100000 nM and the Activity [16] was 63.71%. The “growth inhibition (GI)” value [17] was “Dose-dependent effect”, the GI50 ([17]; SNB-75, 48 h) was 266 nM and the CC50 ([17]; SNB-75, 48 h, read-out: LC50 (the source's name)) was over 100000 nM. For the same compound, the “growth inhibition (GI)” value [18] was “Dose-dependent effect”, the GI50 ([18]; UACC-257, 48 h) was 144 nM and the TGI ([18]; UACC-257, 48 h) was over 100000 nM. It also gave a CC50 ([18]; UACC-257, 48 h, read-out: LC50 (the source's name)) of over 100000 nM, an Activity [19] of 63.55% and an Activity [20] of 5.27%. For the same compound, the “growth inhibition (GI)” value [21] was “Dose-dependent effect”, the GI50 ([21]; UO-31, 48 h) was 395 nM and the TGI ([21]; UO-31, 48 h) was over 100000 nM. For the same compound, the “growth inhibition (GI)” value [22] was “Dose-dependent effect”, the GI50 ([22]; HCT-15, 48 h) was 289 nM and the TGI ([22]; HCT-15, 48 h) was over 100000 nM. For the same compound, the CC50 ([22]; HCT-15, 48 h, read-out: LC50 (the source's name)) was over 100000 nM, the Activity [23] was 71.43% and the Activity [24] was 8.47%. For the same compound, the Activity [25] was 20.54%, the Activity [26] was 15.84% and the half-life [27] was 3.12 h. The “growth inhibition (GI)” value [28] was “Dose-dependent effect”, the GI50 ([28]; OVCAR-5, 48 h) was 538 nM and the TGI ([28]; OVCAR-5, 48 h) was over 100000 nM. For the same compound, the GI50 [29] was 66.6 nM, the TGI [29] was over 100000 nM and the “growth inhibition (GI)” value [29] was “Dose-dependent effect”. For the same compound, the CC50 ([29]; read-out: LC50 (the source's name)) was over 100000 nM, the Activity [30] was 6.73% and the “growth inhibition (GI)” value [31] was “Dose-dependent effect”. It also gave a GI50 ([31]; TK-10, 48 h) of 354 nM, a TGI ([31]; TK-10, 48 h) of over 100000 nM and a CC50 ([31]; TK-10, 48 h, read-out: LC50 (the source's name)) of over 100000 nM. For the same compound, the “growth inhibition (GI)” value [32] was “Dose-dependent effect”, the GI50 ([32]; SF-268, 48 h) was 288 nM and the TGI ([32]; SF-268, 48 h) was over 100000 nM. It also gave a CC50 ([32]; SF-268, 48 h, read-out: LC50 (the source's name)) of over 100000 nM.

From ChEMBL document CHEMBL1932938, “From COX-2 inhibitor nimesulide to potent anti-cancer agent: synthesis, in vitro, in vivo and pharmacokinetic evaluation” (Eur J Med Chem, 2012)
